System: CAKI-1
Assay: Cytotoxicity against human Caki1 cells after 48 hrs by sulforhodamine B assay
Assay type: functional
Conditions: CAKI-1, 48 h
`COc1cc(C(=O)c2ccc3c(c2)oc(=O)n3S(C)(=O)=O)cc(OC)c1OC` gave a GI50 of 2.64 µM.

System: DU-145
Assay: Cytotoxicity against human DU145 cells after 48 hrs by sulforhodamine B assay
Assay type: functional
Conditions: DU-145, 48 h
For `COc1ccc(/C=C/c2cc(OC)c(OC)c(OC)c2)c(O)c1O`, the GI50 was 0.512 µM. `COc1cc(C(=O)c2ccc3c(c2)oc(=O)n3S(C)(=O)=O)cc(OC)c1OC` gave a GI50 of 3.04 µM.

System: SF-295
Assay: Cytotoxicity against human SF295 cells after 48 hrs by sulforhodamine B assay
Assay type: functional
Conditions: SF-295, 48 h
In the case of `COc1cc(C(=O)c2ccc3c(c2)oc(=O)n3S(C)(=O)=O)cc(OC)c1OC`, the GI50 is reported as 1.61 µM.

System: CCRF-CEM
Assay: Cytotoxicity against human CCRF-CEM cells after 48 hrs by sulforhodamine B assay
Assay type: functional
Conditions: not given
With `COc1cc(C(=O)c2ccc3c(c2)oc(=O)n3S(C)(=O)=O)cc(OC)c1OC` the GI50 was 3.35 µM.

System: HCT-15
Assay: Cytotoxicity against human HCT15 cells after 48 hrs by sulforhodamine B assay
Assay type: functional
Conditions: HCT-15, 48 h
In the case of `COc1cc(C(=O)c2ccc3c(c2)oc(=O)n3S(C)(=O)=O)cc(OC)c1OC`, the GI50 is reported as 2 µM.

System: K562
Assay: Cytotoxicity against human K562 cells after 48 hrs by sulforhodamine B assay
Assay type: functional
Conditions: K562, 48 h
`COc1cc(C(=O)c2ccc3c(c2)oc(=O)n3S(C)(=O)=O)cc(OC)c1OC` gave a GI50 of 0.588 µM.

System: HCT-116
Assay: Cytotoxicity against human HCT116 cells after 48 hrs by sulforhodamine B assay
Assay type: functional
Conditions: HCT-116, 48 h
`COc1cc(C(=O)c2ccc3c(c2)oc(=O)n3S(C)(=O)=O)cc(OC)c1OC` gave a GI50 of 2.31 µM.

System: EKVX
Assay: Cytotoxicity against human EKVX cells after 48 hrs by sulforhodamine B assay
Assay type: functional
Conditions: not given
`COc1cc(C(=O)c2ccc3c(c2)oc(=O)n3S(C)(=O)=O)cc(OC)c1OC` showed a GI50 of 4.58 µM.

System: UACC-62
Assay: Cytotoxicity against human UACC62 cells after 48 hrs by sulforhodamine B assay
Assay type: functional
Conditions: UACC-62, 48 h
`COc1cc(C(=O)c2ccc3c(c2)oc(=O)n3S(C)(=O)=O)cc(OC)c1OC` gave a GI50 of 5.3 µM.

System: SF-268
Assay: Cytotoxicity against human SF268 cells after 48 hrs by sulforhodamine B assay
Assay type: functional
Conditions: SF-268, 48 h
`COc1cc(C(=O)c2ccc3c(c2)oc(=O)n3S(C)(=O)=O)cc(OC)c1OC` gave a GI50 of 7.95 µM.

System: COLO 205
Assay: Cytotoxicity against human COLO205 cells after 48 hrs by sulforhodamine B assay
Assay type: functional
Conditions: COLO 205, 48 h
In the case of `COc1cc(C(=O)c2ccc3c(c2)oc(=O)n3S(C)(=O)=O)cc(OC)c1OC`, the GI50 is reported as 2.5 µM.

System: NCI-H522
Assay: Cytotoxicity against human NCI-H522 cells after 48 hrs by sulforhodamine B assay
Assay type: functional
Conditions: NCI-H522, 48 h
With `COc1cc(C(=O)c2ccc3c(c2)oc(=O)n3S(C)(=O)=O)cc(OC)c1OC` the GI50 was 2.34 µM.

System: KM12
Assay: Cytotoxicity against human KM12 cells after 48 hrs by sulforhodamine B assay
Assay type: functional
Conditions: KM12, 48 h
`COc1cc(C(=O)c2ccc3c(c2)oc(=O)n3S(C)(=O)=O)cc(OC)c1OC` showed a GI50 of 1.15 µM.

System: OVCAR-4
Assay: Cytotoxicity against human OVCAR4 cells after 48 hrs by sulforhodamine B assay
Assay type: functional
Conditions: OVCAR-4, 48 h
Work on `COc1cc(C(=O)c2ccc3c(c2)oc(=O)n3S(C)(=O)=O)cc(OC)c1OC` yielded a GI50 of 22.3 µM.

System: UO-31
Assay: Cytotoxicity against human UO31 cells after 48 hrs by sulforhodamine B assay
Assay type: functional
Conditions: UO-31, 48 h
`COc1cc(C(=O)c2ccc3c(c2)oc(=O)n3S(C)(=O)=O)cc(OC)c1OC` gave a GI50 of 6.81 µM.

System: SN12C
Assay: Cytotoxicity against human SN12C cells after 48 hrs by sulforhodamine B assay
Assay type: functional
Conditions: not given
`COc1cc(C(=O)c2ccc3c(c2)oc(=O)n3S(C)(=O)=O)cc(OC)c1OC` gave a GI50 of 7.79 µM.

System: Hs-578T
Assay: Cytotoxicity against human HS578T cells after 48 hrs by sulforhodamine B assay
Assay type: functional
Conditions: not given
`COc1cc(C(=O)c2ccc3c(c2)oc(=O)n3S(C)(=O)=O)cc(OC)c1OC` showed a GI50 of 3.16 µM.

System: NCI-H460
Assay: Cytotoxicity against human NCI-H460 cells after 48 hrs by sulforhodamine B assay
Assay type: functional
Conditions: NCI-H460, 48 h
With `COc1cc(C(=O)c2ccc3c(c2)oc(=O)n3S(C)(=O)=O)cc(OC)c1OC` the GI50 was 2.64 µM.

System: MDA-MB-468
Assay: Cytotoxicity against human MDA-MB-468 cells after 48 hrs by sulforhodamine B assay
Assay type: functional
Conditions: MDA-MB-468, 48 h
`COc1cc(C(=O)c2ccc3c(c2)oc(=O)n3S(C)(=O)=O)cc(OC)c1OC` showed a GI50 of 2.82 µM.

System: OVCAR-3
Assay: Cytotoxicity against human OVCAR3 cells after 48 hrs by sulforhodamine B assay
Assay type: functional
Conditions: OVCAR-3, 48 h
`COc1cc(C(=O)c2ccc3c(c2)oc(=O)n3S(C)(=O)=O)cc(OC)c1OC` gave a GI50 of 1.56 µM.

System: MDA-MB-231
Assay: Cytotoxicity against human MDA-MB-231/ATCC cells after 48 hrs by sulforhodamine B assay
Assay type: functional
Conditions: MDA-MB-231, 48 h
Work on `COc1cc(C(=O)c2ccc3c(c2)oc(=O)n3S(C)(=O)=O)cc(OC)c1OC` yielded a GI50 of 4.85 µM.

System: SK-OV-3
Assay: Cytotoxicity against human SKOV3 cells after 48 hrs by sulforhodamine B assay
Assay type: functional
Conditions: SK-OV-3, 48 h
`COc1cc(C(=O)c2ccc3c(c2)oc(=O)n3S(C)(=O)=O)cc(OC)c1OC` showed a GI50 of 2.84 µM.

System: A549
Assay: Cytotoxicity against human A549/ATCC cells after 48 hrs by sulforhodamine B assay
Assay type: functional
Conditions: A549, 48 h
`COc1cc(C(=O)c2ccc3c(c2)oc(=O)n3S(C)(=O)=O)cc(OC)c1OC` gave a GI50 of 4.68 µM.

System: SF-539
Assay: Cytotoxicity against human SF539 cells after 48 hrs by sulforhodamine B assay
Assay type: functional
Conditions: SF-539, 48 h
In the case of `COc1cc(C(=O)c2ccc3c(c2)oc(=O)n3S(C)(=O)=O)cc(OC)c1OC`, the GI50 is reported as 2.36 µM.

System: NCI/ADR-RES
Assay: Cytotoxicity against human NCI/ADR-RES cells after 48 hrs by sulforhodamine B assay
Assay type: functional
Conditions: not given
With `COc1cc(C(=O)c2ccc3c(c2)oc(=O)n3S(C)(=O)=O)cc(OC)c1OC` the GI50 was 2.03 µM.

System: SK-MEL-2
Assay: Cytotoxicity against human SK-MEL-2 cells after 48 hrs by sulforhodamine B assay
Assay type: functional
Conditions: SK-MEL-2, 48 h
`COc1cc(C(=O)c2ccc3c(c2)oc(=O)n3S(C)(=O)=O)cc(OC)c1OC` gave a GI50 of 5.11 µM.

System: HCC 2998
Assay: Cytotoxicity against human HCC2998 cells after 48 hrs by sulforhodamine B assay
Assay type: functional
Conditions: HCC 2998, 48 h
Work on `COc1cc(C(=O)c2ccc3c(c2)oc(=O)n3S(C)(=O)=O)cc(OC)c1OC` yielded a GI50 of 6.75 µM.

System: SK-MEL-28
Assay: Cytotoxicity against human SK-MEL-28 cells after 48 hrs by sulforhodamine B assay
Assay type: functional
Conditions: SK-MEL-28, 48 h
For `COc1cc(C(=O)c2ccc3c(c2)oc(=O)n3S(C)(=O)=O)cc(OC)c1OC`, the GI50 was 11.3 µM.

System: HL-60(TB)
Assay: Cytotoxicity against human HL-60(TB) cells after 48 hrs by sulforhodamine B assay
Assay type: functional
Conditions: HL-60, 48 h
For `COc1cc(C(=O)c2ccc3c(c2)oc(=O)n3S(C)(=O)=O)cc(OC)c1OC`, the GI50 was 2.52 µM.

System: A498
Assay: Cytotoxicity against human A498 cells after 48 hrs by sulforhodamine B assay
Assay type: functional
Conditions: A498, 48 h
In the case of `COc1cc(C(=O)c2ccc3c(c2)oc(=O)n3S(C)(=O)=O)cc(OC)c1OC`, the GI50 is reported as 3.11 µM.

System: M14
Assay: Cytotoxicity against human M14 cells after 48 hrs by sulforhodamine B assay
Assay type: functional
Conditions: M14, 48 h
Compound `COc1cc(C(=O)c2ccc3c(c2)oc(=O)n3S(C)(=O)=O)cc(OC)c1OC` has a GI50 of 1.36 µM.

System: MDA-MB-435
Assay: Cytotoxicity against human MDA-MB-435 cells after 48 hrs by sulforhodamine B assay
Assay type: functional
Conditions: MDA-MB-435, 48 h
`COc1cc(C(=O)c2ccc3c(c2)oc(=O)n3S(C)(=O)=O)cc(OC)c1OC` showed a GI50 of 0.289 µM.

System: MCF7
Assay: Cytotoxicity against human MCF7 cells after 48 hrs by sulforhodamine B assay
Assay type: functional
Conditions: MCF7, 48 h
`COc1cc(C(=O)c2ccc3c(c2)oc(=O)n3S(C)(=O)=O)cc(OC)c1OC` gave a GI50 of 4.43 µM.

System: OVCAR-5
Assay: Cytotoxicity against human OVCAR5 cells after 48 hrs by sulforhodamine B assay
Assay type: functional
Conditions: OVCAR-5, 48 h
Compound `COc1cc(C(=O)c2ccc3c(c2)oc(=O)n3S(C)(=O)=O)cc(OC)c1OC` has a GI50 of 5.77 µM.

System: not listed separately
Assay: Inhibition of bovine brain tubulin polymerization after 30 mins by turbidimetry analysis
Design: species or system Bos taurus
Conditions: not given
How it was run: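 Lyophilized bovine brain tubulin (97%) reconstituted to 5 mg/mL in 80 mM PIPES pH 6.9, 2 mM MgCl₂, 0.5 mM EGTA, 1.0 mM GTP and 5% glycerol. Compound in DMSO was added to this solution in a quartz cuvette at 0 °C. Assembly was followed as the rise in absorbance at 340 nm at 37 °C. IC₅₀ is the molar concentration halving the extent of assembly after 30 min.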
`COc1ccc(/C=C/c2cc(OC)c(OC)c(OC)c2)c(O)c1O` showed an IC50 of 1.9 µM. In the case of `COc1cc(C(=O)c2ccc3c(c2)oc(=O)n3S(C)(=O)=O)cc(OC)c1OC`, the IC50 is reported as > 100 µM.

System: RXF 393
Assay: Cytotoxicity against human RXF393 cells after 48 hrs by sulforhodamine B assay
Assay type: functional
Conditions: RXF 393, 48 h
In the case of `COc1cc(C(=O)c2ccc3c(c2)oc(=O)n3S(C)(=O)=O)cc(OC)c1OC`, the GI50 is reported as 4.63 µM.

System: NCI-H322M
Assay: Cytotoxicity against human NCI-H322M cells after 48 hrs by sulforhodamine B assay
Assay type: functional
Conditions: not given
In the case of `COc1cc(C(=O)c2ccc3c(c2)oc(=O)n3S(C)(=O)=O)cc(OC)c1OC`, the GI50 is reported as 5.38 µM.
